From paper PMC6847989 (International Journal of Nanomedicine, 2019)

Experiments:
[1] = In vitro drug release / dissolution in PBS buffer; type: physicochemical; conditions: PBS 150 mM, pH 7.4, 37°C, 72 hrs
Outline: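 Release was by dialysis (3500 MWCO bag) into 20 mL PBS. Test powder (1.0 mg) was dispersed in 5 mL PBS at 37°C, or loaded hydrogel (250 μL) was placed in the bag. At set times 3 mL of outer buffer was withdrawn and replaced with fresh buffer. IGUR was quantified by UV absorbance at 309 nm.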

RA-FLS [2] = assay: MTS cell proliferation assay; type: cell-based, human; conditions: 48 hr
Outline: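 Primary RA-FLS were grown from explants of patients' synovial tissue in DMEM/20% FBS and used at passages 3–6. Cells were seeded at 3×10³ cells/100 μL and allowed to adhere overnight. They were exposed for 48 h to test compound at 40, 80, 160 or 320 μg/mL in 10% FBS high-glucose DMEM, alongside medium, PBS or blank-gel controls. After MTS for 2 h, absorbance was read at 490 nm, with six replicate wells per group.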

RA-FLS [3] = assay: Transwell migration assay; type: cell-based, human; conditions: 320 μg/mL, 48 hrs
Outline: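 RA-FLS (3×10³ cells/100 μL) in serum-free medium were placed in the upper chamber of 8-μm transwells with test compound (40–320 μg/mL). The lower chamber held 10% FBS as chemoattractant. After 48 h at 37°C, non-migrated cells were swabbed off. Underside cells were fixed in 4% paraformaldehyde for 30 min at room temperature, stained with 0.1% crystal violet, and counted in 5 random fields; three independent experiments.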

RA-FLS [4] = assay: Matrigel transwell invasion assay; type: cell-based, human; conditions: 320 μg/mL, 48 hrs
Outline: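 Transwell inserts were coated with Matrigel diluted in cold serum-free medium (medium:Matrigel 5:1) and incubated overnight. RA-FLS (3×10³ cells/100 μL) in serum-free medium plus test compound (40–320 μg/mL) were placed above 10% FBS for 48 h at 37°C. Invaded cells were fixed in 4% paraformaldehyde, stained with crystal violet, and counted in 5 random fields; three independent replicates.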

[5] = In vivo pharmacokinetics, plasma concentration by HPLC; parameters: species or system female Lewis rats; conditions: female, Lewis, rat, po, 10 mg/kg
Outline: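 Healthy female Lewis rats (150 ± 10 g, 6 weeks) received a single oral 10 mg/kg dose of test compound suspended in 0.5% sodium CMC in water. Heparinized blood was drawn at 10 and 30 min and at 1, 2, 3, 4, 6, 8, 12, 18 and 24 h. Plasma drug was measured by HPLC, and parameters were calculated from the concentration–time curve.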

[6] = tested on: collagen-induced arthritis (CIA) rats; assay: Therapeutic efficacy in collagen-induced arthritis; type: in vivo, female Lewis rats; conditions: 10 mg/kg intragastrically daily
Outline: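 Female Lewis rats (150 ± 10 g, 6 weeks) given bovine type II collagen in complete Freund's adjuvant (400 μg collagen s.c.), reboosted day 7 with incomplete adjuvant. Test compound in 0.5% CMC, 10 mg/kg intragastric daily for 21 days; n = 7 per group, untreated CIA and healthy rats as controls. Every 3 days, two researchers record weight, ankle diameter and arthritis index (each paw 0–4, maximum 16).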

[7] = tested on: collagen-induced arthritis (CIA) rats; assay: Histological evaluation of ankle joints of CIA rats; type: in vivo, female Lewis rats; conditions: 10 mg/kg intragastrically daily, 21 days
Outline: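 CIA was induced in female Lewis rats (150 ± 10 g, 6 weeks) by s.c. injection of bovine type II collagen emulsified in complete Freund's adjuvant (400 μg collagen), then boosted 7 days later with collagen in incomplete adjuvant. Oral test compound was given in 0.5% CMC for 21 days (n = 7). Right ankles were fixed, decalcified, paraffin-embedded, and stained with H&E and safranin O–fast green. Sections were given a Mankin score (5 grades) over multiple fields. Groups were compared by Mann–Whitney U or ANOVA.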

IL-6 = assay: ELISA of IL-6 in serum and synovial homogenate supernatant of CIA rats; type: in vivo, female Lewis rats; conditions: 10 mg/kg intragastrically daily, 21 days
Outline: (§1)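 Female Lewis rats; CIA from bovine type II collagen in complete Freund's adjuvant (400 μg collagen s.c.), boosted day 7 with incomplete adjuvant. Test compound in 0.5% CMC, 10 mg/kg intragastric daily, 21 days; n = 7, untreated CIA and healthy controls. Serum from canthus blood (300 × g, 10 min) and synovial homogenate supernatant (PBS, protease inhibitors) assayed by high-sensitivity ELISA; mean ± SD.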

TNF-α = assay: ELISA of TNF-α in serum and synovial homogenate supernatant of CIA rats; type: in vivo, female Lewis rats; conditions: 10 mg/kg intragastrically daily, 21 days
Outline: as §1

IL-1β = assay: ELISA of IL-1β in serum and synovial homogenate supernatant of CIA rats; type: in vivo, female Lewis rats; conditions: 10 mg/kg intragastrically daily, 21 days
Outline: as §1

[8] = cited from earlier work

dissolution rate (dissolved/released IGUR) [1]: 28.65%
AUC(0-t) [5]: 111 µg·h/mL
Cmax [5]: 12700 ng/mL
half-life [5]: 3.7 h
Structure (SMILES): CS(=O)(=O)Nc1cc2occ(NC=O)c(=O)c2cc1Oc1ccccc1 [raw IGUR, Iguratimod]
relative cell proliferation ratio (RA-FLS [2]; 160 μg/mL): 83.72 ± 1.41%
relative cell proliferation ratio (RA-FLS [2]; 320 μg/mL): 80.73 ± 2.14%
relative cell migration ratio (RA-FLS [3]): 44.69 ± 1.58%
relative cell invasion ratio (RA-FLS [4]): 44.59 ± 2.24%
body weight vs CIA group ([6]; 13th day of administration): significantly higher than in the CIA group
AI scores vs CIA group ([6]; 16th day of administration): significantly lower than in the CIA group
H&E histology of ankle joints vs CIA group [7]: less infiltration of inflammatory cells in the synovial tissue and no obvious bone erosion
Mankin's score vs CIA group ([7]; P < 0.05): significantly lower
synovitis score vs CIA group ([7]; P < 0.05): significantly lower
area of ankle cartilage vs CIA group ([7]; saffron O-fixing green staining, Image J, P < 0.05): increased significantly
serum level of IL-6 vs CIA group (IL-6): significantly lower than those in the CIA group
serum level of TNF-α vs CIA group (TNF-α): significantly lower than those in the CIA group
serum level of IL-1β vs CIA group (IL-1β): significantly lower than those in the CIA group
solubility in aqueous solvents [8]: practically insoluble
